The nature of series [1]: melting temperature; fluorescence melt of hairpins on a sequencing array, two-state fit, raised by 9.35 °C to match UV melts. Particulars: sodium 0.088 M. The essentials: (§1)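 Cy3 fluorescence of library hairpins on a sequenced MiSeq flow cell, with annealed Cy3 and quencher oligos, was imaged in 50 mM Na-HEPES pH 8.0, 25 mM NaCl in 2.5 °C steps up to 60 °C. Signals were normalised to pre-quench Cy3 and to control variants. Melting temperature and folding enthalpy came from bootstrapped two-state fits, inverse-variance combined over four replicates. Fitted temperatures were raised by 9.35 °C to match UV melts.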

The nature of series [2]: folding enthalpy; higher = less favourable; fluorescence melt of hairpins on a sequencing array, two-state fit. As to conditions: sodium 0.088 M. The essentials:
as §1

In the case of TGCAGGAAACTGCA (((((....))))), the Tm in series [1] is 51.8 °C. Also, the folding enthalpy in series [2] is -19.6 kcal/mol.

Turning to TGCATGAAAATGCA (((((....))))), the Tm in series [1] amounted to 52 °C. The folding enthalpy in series [2] is -19.8 kcal/mol.

In the case of TGGAAGAAATTCCA (((((....))))), the Tm in series [1] is 30.7 °C. In addition, in series [2], the folding enthalpy is -12.4 kcal/mol.

For TGGACGAAAGTCCA (((((....))))), in series [1], the Tm amounted to 67.5 °C. The folding enthalpy in series [2] is -19.4 kcal/mol.

Consider TGGGTGAAAACCCA (((((....))))), for which the Tm in series [1] amounted to 53.5 °C. In addition, the folding enthalpy in series [2] was -18.8 kcal/mol.

For TGTATGAAAATACA (((((....))))), the Tm in series [1] was determined as 34.5 °C. In series [2], the folding enthalpy is -11 kcal/mol.

TGTCCGAAAGGACA (((((....))))): the Tm in series [1] worked out at 68.8 °C. Also, in series [2], the folding enthalpy was -13.6 kcal/mol.

Turning to TTACGGAAACGTAA (((((....))))), the Tm in series [1] came to 42.1 °C. Also, the folding enthalpy in series [2] was -14.8 kcal/mol.

With TTACTGAAAAGTAA (((((....))))), the Tm in series [1] was found to be 26.7 °C. Further, the folding enthalpy in series [2] is -8.68 kcal/mol.

Take TTATCGAAAGATAA (((((....))))): the Tm in series [1] was 36.5 °C. The folding enthalpy in series [2] is -14.7 kcal/mol.

In the case of TTCACGAAAGTGAA (((((....))))), the Tm in series [1] came to 51 °C. In addition, in series [2], the folding enthalpy is -19.2 kcal/mol.

With TTCATGAAAATGAA (((((....))))), the Tm in series [1] is 28.9 °C. In addition, in series [2], the folding enthalpy is -9.75 kcal/mol.

On to TTCGGGAAACCGAA (((((....))))), for which, in series [1], the Tm is 46.7 °C. Also, the folding enthalpy in series [2] was -18.8 kcal/mol.

Turning to TTGAGGAAACTCAA (((((....))))), the Tm in series [1] stood at 35.3 °C. Besides, the folding enthalpy in series [2] was -15.6 kcal/mol.

As for TTGATGAAAATCAA (((((....))))), in series [1], the Tm stood at 32.8 °C. Also, the folding enthalpy in series [2] was -13.4 kcal/mol.

TTGCAGAAATGCAA (((((....))))): the Tm in series [1] was 42.3 °C. The folding enthalpy in series [2] is -20.8 kcal/mol.

TTTTCGAAAGAAAA (((((....))))): in series [1], the Tm was found to be 37.8 °C. Further, the folding enthalpy in series [2] is -15.1 kcal/mol.

(Values after the array DNA melting data of Ke et al. (doi:10.1101/2024.01.08.574731).)
